In ChEMBL document CHEMBL1909525, “Synthesis and anticonvulsant activity of novel 2,6-diketopiperazine derivatives. Part 1: perhydropyrrole[1,2-a]pyrazines” (Eur J Med Chem, 2011):
Active and inactive are the calls of the source. No cut-off for these calls is given here.

Key:
Mus musculus [1] = test: Neurotoxicity in albino Carworth Farms No.1 mouse assessed as motor impairment at 30 mg/kg, ip after 0.5 hrs by rotarod test; type: toxicity, organism-based; set-up: dose 30 mg/kg, route intraperitoneal; conditions: in vivo
Outline: (§1)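 Rotorod neurotoxicity in mice at 6 r.p.m. Compound given i.p. (30, 100, 300 mg/kg) in 0.5% methylcellulose; tested at 30 min and 4 h. Impairment is inability to keep equilibrium on the rod for a given time; scored as impaired/tested.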

Mus musculus [2] = test: Neurotoxicity in albino Carworth Farms No.1 mouse assessed as motor impairment at 100 mg/kg, ip after 0.5 hrs by rotarod test; type: toxicity, organism-based; set-up: dose 100 mg/kg, route intraperitoneal; conditions: in vivo; outline: as §1
Mus musculus [3] = test: Neurotoxicity in albino Carworth Farms No.1 mouse assessed as motor impairment at 300 mg/kg, ip after 0.5 hrs by rotarod test; type: toxicity, organism-based; set-up: dose 300 mg/kg, route intraperitoneal; conditions: in vivo; outline: as §1
Mus musculus [4] = test: Toxicity in albino Carworth Farms No.1 mouse maximal electroshock-induced seizure model assessed as death following tonic extension at 100 mg/kg, ip after 4 hrs; type: organism-based; set-up: dose 100 mg/kg, route intraperitoneal; conditions: in vivo
Outline: (§2)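 Mice (18–25 g) were given 30, 100 or 300 mg/kg i.p. in 0.5% (v/v) aqueous methylcellulose. They were tested at 30 min and 4 h with a corneal electroshock (50 mA, 60 Hz, 0.2 s) through electrodes wetted with 0.5% butacaine hemisulphate in 0.9% NaCl. Protection was abolition of hindlimb tonic extension; death following tonic extension was noted per animals tested.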

Mus musculus [5] = test: Anticonvulsant activity in albino Carworth Farms No.1 mouse assessed as protection against subcutaneous metrazol-induced seizure at 30 mg/kg, ip after 0.5 hrs; type: functional, organism-based; set-up: dose 30 mg/kg
Outline: (§3)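 Mouse scMET test. Compound given i.p. (30, 100 or 300 mg/kg) in 0.5% methylcellulose. Pentylenetetrazole 85 mg/kg (CD97) given s.c. at 0.5 or 4 h, then mice observed for 30 min. Protection is absence of clonic spasms; scored as protected/tested.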

Mus musculus [6] = test: Anticonvulsant activity in albino Carworth Farms No.1 mouse assessed as protection against subcutaneous metrazol-induced seizure at 30 mg/kg, ip after 4 hrs; type: functional, organism-based; set-up: dose 30 mg/kg; outline: as §3
Mus musculus [7] = test: Anticonvulsant activity in albino Carworth Farms No.1 mouse assessed as protection against subcutaneous metrazol-induced seizure at 100 mg/kg, ip after 0.5 hrs; type: functional, organism-based; set-up: dose 100 mg/kg; outline: as §3
Mus musculus [8] = test: Anticonvulsant activity in albino Carworth Farms No.1 mouse assessed as protection against subcutaneous metrazol-induced seizure at 100 mg/kg, ip after 4 hrs; type: functional, organism-based; set-up: dose 100 mg/kg; outline: as §3
Mus musculus [9] = test: Anticonvulsant activity in albino Carworth Farms No.1 mouse assessed as protection against subcutaneous metrazol-induced seizure at 300 mg/kg, ip after 0.5 hrs; type: functional, organism-based; set-up: dose 300 mg/kg; outline: as §3
Mus musculus [10] = test: Anticonvulsant activity in albino Carworth Farms No.1 mouse assessed as protection against subcutaneous metrazol-induced seizure at 300 mg/kg, ip after 4 hrs; type: functional, organism-based; set-up: dose 300 mg/kg; outline: as §3
Mus musculus [11] = test: Neurotoxicity in albino Carworth Farms No.1 mouse assessed as motor impairment at 100 mg/kg, ip after 4 hrs by rotarod test; type: toxicity, organism-based; set-up: dose 100 mg/kg, route intraperitoneal; conditions: in vivo; outline: as §1
Mus musculus [12] = test: Anticonvulsant activity in albino Carworth Farms No.1 mouse assessed as protection against maximal electroshock-induced seizure at 30 mg/kg, ip after 0.5 hrs; type: functional, organism-based; set-up: dose 30 mg/kg
Outline: (§4)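 Mouse MES test with compound given i.p. (30, 100 or 300 mg/kg) in 0.5% methylcellulose; tested at 0.5 and 4 h. Corneal stimulus of 50 mA at 60 Hz for 0.2 s, electrodes primed with 0.5% butacaine in 0.9% NaCl. Protection is abolition of hindlimb tonic extension; scored as protected/tested.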

Mus musculus [13] = test: Anticonvulsant activity in albino Carworth Farms No.1 mouse assessed as protection against maximal electroshock-induced seizure at 30 mg/kg, ip after 4 hrs; type: functional, organism-based; set-up: dose 30 mg/kg; outline: as §4
Mus musculus [14] = test: Anticonvulsant activity in albino Carworth Farms No.1 mouse assessed as protection against maximal electroshock-induced seizure at 100 mg/kg, ip after 0.5 hrs; type: functional, organism-based; set-up: dose 100 mg/kg; outline: as §4
Mus musculus [15] = test: Anticonvulsant activity in albino Carworth Farms No.1 mouse assessed as protection against maximal electroshock-induced seizure at 100 mg/kg, ip after 4 hrs; type: functional, organism-based; set-up: dose 100 mg/kg; outline: as §4
Mus musculus [16] = test: Anticonvulsant activity in albino Carworth Farms No.1 mouse assessed as protection against maximal electroshock-induced seizure at 300 mg/kg, ip after 0.5 hrs; type: functional, organism-based; set-up: dose 300 mg/kg; outline: as §4
Mus musculus [17] = test: Anticonvulsant activity in albino Carworth Farms No.1 mouse assessed as protection against maximal electroshock-induced seizure at 300 mg/kg, ip after 4 hrs; type: functional, organism-based; set-up: dose 300 mg/kg; outline: as §4
Mus musculus [18] = test: Toxicity in albino Carworth Farms No.1 mouse maximal electroshock-induced seizure model assessed as death following tonic extension at 30 mg/kg, ip after 0.5 hrs; type: organism-based; set-up: dose 30 mg/kg, route intraperitoneal; conditions: in vivo; outline: as §2
Mus musculus [19] = test: Neurotoxicity in albino Carworth Farms No.1 mouse assessed as motor impairment at 30 mg/kg, ip after 4 hrs by rotarod test; type: toxicity, organism-based; set-up: dose 30 mg/kg, route intraperitoneal; conditions: in vivo; outline: as §1
Mus musculus [20] = test: Neurotoxicity in albino Carworth Farms No.1 mouse assessed as motor impairment at 300 mg/kg, ip after 4 hrs by rotarod test; type: toxicity, organism-based; set-up: dose 300 mg/kg, route intraperitoneal; conditions: in vivo; outline: as §1
Mus musculus [21] = test: Anticonvulsant activity in ip dosed albino Carworth Farms No.1 mouse assessed as protection against maximal electroshock-induced seizure after 0.25 hrs; type: functional; conditions: albino Carworth Farms No.1, ip
Outline: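 Mouse quantification at the time of peak effect, compound given i.p. in 0.5% methylcellulose. Groups of at least eight mice received varied doses until at least two points fell between 100 and 0% response. ED50 (MES, scMET) and TD50 (rotorod) with 95% CI by probit analysis (Finney). PI = TD50/ED50 MES.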

[22] = Neurotoxicity in ip dosed albino Carworth Farms No.1 mouse assessed as motor impairment after 0.25 hrs by rotarod test; type: toxicity, organism-based; conditions: Carworth Farms No.1 (albino), in vivo
Outline: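 Mouse quantification at the time of peak effect, compound given i.p. in 0.5% methylcellulose. Groups of at least eight mice received varied doses until at least two points fell between 100 and 0% response. PI = TD50/ED50 MES.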

Mus musculus [23] = test: Anticonvulsant activity in ip dosed albino Carworth Farms No.1 mouse assessed as protection against electric-current for 3 secs-induced seizure after 0.25 hrs by 6Hz minimal clonic seizure test; type: functional; conditions: albino Carworth Farms No.1, ip
Mus musculus [24] = test: Anticonvulsant activity in ip dosed albino Carworth Farms No.1 mouse assessed as time needs to show peak effect for electric-current for 3 secs-induced seizure after 0.25 hrs by 6Hz minimal clonic seizure test; type: functional
Rattus norvegicus [25] = test: Anticonvulsant activity in po dosed albino Sprague-Dawley rat assessed as protection against maximal electroshock-induced seizure after 0.25 hrs; type: functional
Outline: (§5)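 Rats dosed orally, compound in 0.5% methylcellulose. MES at 150 mA, 60 Hz, 0.2 s; scMET with pentylenetetrazole 70 mg/kg s.c. plus 30 min observation; rotorod for toxicity.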

[26] = Neurotoxicity in po dosed albino Sprague-Dawley rat assessed as motor impairment after 0.25 hrs by rotarod test; type: toxicity, organism-based; conditions: in vivo; outline: as §5
Rattus norvegicus [27] = test: Anticonvulsant activity in po dosed Sprague-Dawley rat assessed as time needs to show peak effect for protection against subcutaneous metrazol-induced seizure after 0.25 hrs; type: functional; outline: as §5
Mus musculus [28] = test: Anticonvulsant activity in ip dosed albino Carworth Farms No.1 mouse assessed as time needs to show peak effect for protection against subcutaneous metrazol-induced seizure; type: functional

C[C@H]1C(=O)NC(=O)[C@@H]2CCCN12
Activity (Mus musculus [1]): Non-toxic | Activity (Mus musculus [2]): Non-toxic | Activity (Mus musculus [3]): Non-toxic | Activity (Mus musculus [4]): Toxic | Activity (Mus musculus [5]): inactive | Activity (Mus musculus [6]): inactive | Activity (Mus musculus [7]): inactive | Activity (Mus musculus [8]): inactive | Activity (Mus musculus [9]): inactive | Activity (Mus musculus [10]): inactive | Activity (Mus musculus [11]): Toxic | Activity (Mus musculus [12]): inactive | Activity (Mus musculus [13]): inactive | Activity (Mus musculus [14]): inactive | Activity (Mus musculus [15]): inactive | Activity (Mus musculus [16]): inactive | Activity (Mus musculus [17]): inactive | Activity (Mus musculus [18]): Toxic | Activity (Mus musculus [19]): Non-toxic | Activity (Mus musculus [20]): Non-toxic

CCC1(C)CC(=O)NC1=O (stereo not drawn) [ETHOSUXIMIDE]
ED50 (Mus musculus [21]): > 500 mg/kg | TD50 at 0.25 h [22]: 341 mg/kg | ED50 (Mus musculus [23]): 167 mg/kg | Time (Mus musculus [24]): 0.25 h | ED50 (Rattus norvegicus [25]): > 500 mg/kg | TD50 at 0.25 h [26]: > 500 mg/kg | Time (Rattus norvegicus [27]): 0.25 h | Time (Mus musculus [28]): 0.25 h
